Results as given in ChEMBL document CHEMBL5724801, “EUbOPEN Chemogenomics Library - Multiplex” (2024).
Where “and” joins values, the source holds several entries; their conditions need not be identical. Equal entries are not always repeated.

Test system: U2OS
Experiment: Multiplex assay against U2OS
Format: toxicity, cell-based
Details: human
Summary of the method: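 Live cells were stained at seeding with Hoechst33342, BioTracker Green Microtubule Cytoskeleton Dye, MitoTracker Red and Annexin V Alexa Fluor 680, then imaged on a CQ1 microscope at 37°C and 5% CO2 after compound addition. CellPathfinder machine-learning gating split cells into Hoechst high-intensity objects or normal cells. Normal cells were split into healthy, pyknosed or fragmented nuclei, and pyknosed cells into mitotic or apoptotic. Tubulin, mitochondrial-mass and membrane-permeability phenotypes are per cents of healthy-nucleus cells.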

[1] = 12 h, 1 µM, compound concentration 1 uM
[2] = 12 h, 10 µM, compound concentration 10 uM
[3] = 24 h, 1 µM, compound concentration 1 uM
[4] = 24 h, 10 µM, compound concentration 10 uM
[5] = 48 h, 1 µM, compound concentration 1 uM
[6] = 48 h, 10 µM, compound concentration 10 uM

CN(C)C/C=C/C(=O)Nc1ccc(C(=O)N2CCCC(Nc3ncc(Cl)c(-c4c[nH]c5ccccc45)n3)C2)cc1 (stereo unspecified)
Population Apoptotic (%) [1]: 77% and 83%
Population Fragmented Nuclei (%) [1]: 31% and 18%
Population Healthy Nuclei (%) [1]: 60% and 77%
Population Hoechst High Intensity Objects (%) [1]: 2% and 0%
Population Membrane Permeable-Phenotype (%) [1]: 5% and 6%
Population Mitochondria Different-Phenotype (%) [1]: 3% and 5%
Population Mitotic Cells (%) [1]: 22% and 16%
Population Normal (%) [1]: 97% and 99%
Population Pyknosed Nuclei (%) [1]: 8% and 4%
Population Tubulin-Different-Phenotype (%) [1]: 4% and 8%
Total Cell Count [1]: 228 and 139
Population Apoptotic (%) [2]: 80% and 75%
Population Fragmented Nuclei (%) [2]: 31% and 25%
Population Healthy Nuclei (%) [2]: 47% and 54%
Population Hoechst High Intensity Objects (%) [2]: 5% and 2%
Population Membrane Permeable-Phenotype (%) [2]: 33% and 23%
Population Mitochondria Different-Phenotype (%) [2]: 40% and 42%
Population Mitotic Cells (%) [2]: 20% and 25%
Population Normal (%) [2]: 94% and 97%
Population Pyknosed Nuclei (%) [2]: 20%
Population Tubulin-Different-Phenotype (%) [2]: 49% and 37%
Total Cell Count [2]: 233 and 121
Population Apoptotic (%) [3]: 93% and 100%
Population Fragmented Nuclei (%) [3]: 34% and 21%
Population Healthy Nuclei (%) [3]: 53% and 67%
Population Hoechst High Intensity Objects (%) [3]: 2% and 0%
Population Membrane Permeable-Phenotype (%) [3]: 7% and 8%
Population Mitochondria Different-Phenotype (%) [3]: 2%
Population Mitotic Cells (%) [3]: 6% and 0%
Population Normal (%) [3]: 97% and 99%
Population Pyknosed Nuclei (%) [3]: 11%
Population Tubulin-Different-Phenotype (%) [3]: 6% and 5%
Total Cell Count [3]: 271 and 164
Population Apoptotic (%) [4]: 87% and 97%
Population Fragmented Nuclei (%) [4]: 39% and 31%
Population Healthy Nuclei (%) [4]: 35%
Population Hoechst High Intensity Objects (%) [4]: 9% and 5%
Population Membrane Permeable-Phenotype (%) [4]: 22% and 21%
Population Mitochondria Different-Phenotype (%) [4]: 33% and 28%
Population Mitotic Cells (%) [4]: 12% and 2%
Population Normal (%) [4]: 90% and 94%
Population Pyknosed Nuclei (%) [4]: 25% and 32%
Population Tubulin-Different-Phenotype (%) [4]: 29% and 17%
Total Cell Count [4]: 239 and 135
Population Apoptotic (%) [5]: 94% and 96%
Population Fragmented Nuclei (%) [5]: 29% and 10%
Population Healthy Nuclei (%) [5]: 60% and 77%
Population Hoechst High Intensity Objects (%) [5]: 3%
Population Membrane Permeable-Phenotype (%) [5]: 10% and 3%
Population Mitochondria Different-Phenotype (%) [5]: 3%
Population Mitotic Cells (%) [5]: 5% and 3%
Population Normal (%) [5]: 96%
Population Pyknosed Nuclei (%) [5]: 10% and 12%
Population Tubulin-Different-Phenotype (%) [5]: 5% and 3%
Total Cell Count [5]: 339 and 221
Population Apoptotic (%) [6]: 100%
Population Fragmented Nuclei (%) [6]: 50%
Population Healthy Nuclei (%) [6]: 17% and 18%
Population Hoechst High Intensity Objects (%) [6]: 15% and 9%
Population Membrane Permeable-Phenotype (%) [6]: 47% and 26%
Population Mitochondria Different-Phenotype (%) [6]: 27% and 19%
Population Mitotic Cells (%) [6]: 0%
Population Normal (%) [6]: 84% and 90%
Population Pyknosed Nuclei (%) [6]: 32% and 31%
Population Tubulin-Different-Phenotype (%) [6]: 38% and 23%
Total Cell Count [6]: 251 and 157

CC(=O)Nc1cccc2c1c(Sc1ccc(Cl)cc1)c(C)n2CC(=O)O [AZD1981]
Population Apoptotic (%) [1]: 68% and 83%
Population Fragmented Nuclei (%) [1]: 24% and 16%
Population Healthy Nuclei (%) [1]: 68% and 76%
Population Hoechst High Intensity Objects (%) [1]: 3% and 1%
Population Membrane Permeable-Phenotype (%) [1]: 3% and 6%
Population Mitochondria Different-Phenotype (%) [1]: 0% and 1%
Population Mitotic Cells (%) [1]: 31% and 16%
Population Normal (%) [1]: 96% and 98%
Population Pyknosed Nuclei (%) [1]: 6% and 7%
Population Tubulin-Different-Phenotype (%) [1]: 2% and 3%
Population Apoptotic (%) [2]: 83% and 80%
Population Fragmented Nuclei (%) [2]: 25% and 19%
Population Healthy Nuclei (%) [2]: 66% and 76%
Population Hoechst High Intensity Objects (%) [2]: 2% and 3%
Population Membrane Permeable-Phenotype (%) [2]: 8% and 10%
Population Mitochondria Different-Phenotype (%) [2]: 0% and 3%
Population Mitotic Cells (%) [2]: 16% and 20%
Population Normal (%) [2]: 97% and 96%
Population Pyknosed Nuclei (%) [2]: 7% and 4%
Population Tubulin-Different-Phenotype (%) [2]: 1% and 5%
Total Cell Count [2]: 231 and 122
Population Apoptotic (%) [3]: 91% and 50%
Population Fragmented Nuclei (%) [3]: 25% and 16%
Population Healthy Nuclei (%) [3]: 66% and 82%
Population Hoechst High Intensity Objects (%) [3]: 2% and 0%
Population Membrane Permeable-Phenotype (%) [3]: 5% and 4%
Population Mitochondria Different-Phenotype (%) [3]: 1% and 3%
Population Normal (%) [3]: 97% and 100%
Population Pyknosed Nuclei (%) [3]: 8% and 1%
Population Tubulin-Different-Phenotype (%) [3]: 3% and 0%
Total Cell Count [3]: 289 and 106
Population Apoptotic (%) [4]: 88% and 100%
Population Fragmented Nuclei (%) [4]: 23% and 14%
Population Healthy Nuclei (%) [4]: 66% and 77%
Population Hoechst High Intensity Objects (%) [4]: 0%
Population Membrane Permeable-Phenotype (%) [4]: 6% and 3%
Population Mitochondria Different-Phenotype (%) [4]: 2% and 4%
Population Mitotic Cells (%) [4]: 11% and 0%
Population Normal (%) [4]: 99%
Population Pyknosed Nuclei (%) [4]: 9% and 8%
Population Tubulin-Different-Phenotype (%) [4]: 2% and 0%
Total Cell Count [4]: 266 and 125
Population Apoptotic (%) [5]: 91% and 81%
Population Fragmented Nuclei (%) [5]: 16% and 9%
Population Healthy Nuclei (%) [5]: 74% and 82%
Population Hoechst High Intensity Objects (%) [5]: 1% and 3%
Population Membrane Permeable-Phenotype (%) [5]: 6%
Population Mitochondria Different-Phenotype (%) [5]: 2% and 0%
Population Mitotic Cells (%) [5]: 8% and 18%
Population Normal (%) [5]: 98% and 96%
Population Pyknosed Nuclei (%) [5]: 9% and 7%
Population Tubulin-Different-Phenotype (%) [5]: 4% and 1%
Total Cell Count [5]: 375 and 144
Population Apoptotic (%) [6]: 100% and 85%
Population Fragmented Nuclei (%) [6]: 18% and 14%
Population Healthy Nuclei (%) [6]: 75% and 73%
Population Hoechst High Intensity Objects (%) [6]: 2% and 1%
Population Membrane Permeable-Phenotype (%) [6]: 7%
Population Mitochondria Different-Phenotype (%) [6]: 2% and 4%
Population Mitotic Cells (%) [6]: 0% and 15%
Population Normal (%) [6]: 97% and 98%
Population Pyknosed Nuclei (%) [6]: 5% and 11%
Population Tubulin-Different-Phenotype (%) [6]: 4%
Total Cell Count [6]: 366 and 171

COCCNc1cc(NC(=O)N2CCCc3cc(CN4CCN(C)CC4=O)c(C=O)nc32)ncc1C#N [FGF401]
Population Apoptotic (%) [1]: 50% and 42.86%
Population Fragmented Nuclei (%) [1]: 2.96% and 1.3%
Population Healthy Nuclei (%) [1]: 87.87% and 85.06%
Population Hoechst High Intensity Objects (%) [1]: 0%
Population Membrane Permeable-Phenotype (%) [1]: 2.15% and 0%
Population Mitochondria Different-Phenotype (%) [1]: 0% and 2.29%
Population Mitotic Cells (%) [1]: 50% and 57.14%
Population Normal (%) [1]: 100%
Population Pyknosed Nuclei (%) [1]: 9.16% and 13.64%
Population Tubulin-Different-Phenotype (%) [1]: 2.15% and 0.76%
Total Cell Count [1]: 371 and 154
Population Apoptotic (%) [2]: 37.5% and 26.32%
Population Fragmented Nuclei (%) [2]: 0.72% and 5.88%
Population Healthy Nuclei (%) [2]: 91.65% and 82.94%
Population Hoechst High Intensity Objects (%) [2]: 0.24% and 0%
Population Membrane Permeable-Phenotype (%) [2]: 1.3% and 4.26%
Population Mitochondria Different-Phenotype (%) [2]: 0% and 3.55%
Population Mitotic Cells (%) [2]: 62.5% and 73.68%
Population Normal (%) [2]: 99.76% and 100%
Population Pyknosed Nuclei (%) [2]: 7.64% and 11.18%
Population Tubulin-Different-Phenotype (%) [2]: 0.52% and 0%
Total Cell Count [2]: 420 and 170
Population Apoptotic (%) [3]: 48.94% and 42.31%
Population Fragmented Nuclei (%) [3]: 1.93% and 2.97%
Population Healthy Nuclei (%) [3]: 88.97% and 84.16%
Population Hoechst High Intensity Objects (%) [3]: 0.19% and 0%
Population Membrane Permeable-Phenotype (%) [3]: 0.87% and 1.18%
Population Mitochondria Different-Phenotype (%) [3]: 0.87% and 4.71%
Population Mitotic Cells (%) [3]: 51.06% and 57.69%
Population Normal (%) [3]: 99.81% and 100%
Population Pyknosed Nuclei (%) [3]: 9.09% and 12.87%
Population Tubulin-Different-Phenotype (%) [3]: 0.87% and 0%
Total Cell Count [3]: 518 and 202
Population Apoptotic (%) [4]: 43.18% and 34.29%
Population Fragmented Nuclei (%) [4]: 1.85% and 3.54%
Population Healthy Nuclei (%) [4]: 90.04% and 80.97%
Population Hoechst High Intensity Objects (%) [4]: 0%
Population Membrane Permeable-Phenotype (%) [4]: 1.23% and 2.19%
Population Mitochondria Different-Phenotype (%) [4]: 0% and 3.28%
Population Mitotic Cells (%) [4]: 56.82% and 65.71%
Population Normal (%) [4]: 100%
Population Pyknosed Nuclei (%) [4]: 8.12% and 15.49%
Population Tubulin-Different-Phenotype (%) [4]: 0.61% and 1.09%
Total Cell Count [4]: 542 and 226
Population Apoptotic (%) [5]: 45.12% and 50%
Population Fragmented Nuclei (%) [5]: 4.25% and 1.54%
Population Healthy Nuclei (%) [5]: 87.05% and 87.38%
Population Hoechst High Intensity Objects (%) [5]: 0%
Population Membrane Permeable-Phenotype (%) [5]: 0.73% and 3.17%
Population Mitochondria Different-Phenotype (%) [5]: 0.49% and 4.23%
Population Mitotic Cells (%) [5]: 54.88% and 50%
Population Normal (%) [5]: 100%
Population Pyknosed Nuclei (%) [5]: 8.7% and 11.08%
Population Tubulin-Different-Phenotype (%) [5]: 0.73% and 0.7%
Total Cell Count [5]: 942 and 325
Population Apoptotic (%) [6]: 39.42% and 53.49%
Population Fragmented Nuclei (%) [6]: 2% and 2.76%
Population Healthy Nuclei (%) [6]: 87.6% and 86.43%
Population Hoechst High Intensity Objects (%) [6]: 0% and 0.25%
Population Membrane Permeable-Phenotype (%) [6]: 1.14% and 2.62%
Population Mitochondria Different-Phenotype (%) [6]: 0.11% and 1.45%
Population Mitotic Cells (%) [6]: 60.58% and 46.51%
Population Normal (%) [6]: 100% and 99.75%
Population Pyknosed Nuclei (%) [6]: 10.4% and 10.8%
Population Tubulin-Different-Phenotype (%) [6]: 0.91% and 1.16%
Total Cell Count [6]: 1000 and 399
